Source: the EternaBench riboswitch data

Test system: MS2 coat protein
Assay: apparent Kd, MS2 coat protein; higher = weaker binding; RNA-MaP array; FMN 200 µM where present
Summary of the method: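 Green signal from SNAP-549-labelled MS2 coat protein was normalised to red-channel RNA signal and to the median Fmax of control clusters. The protein was titrated from 0.7 or 1.5 nM, doubling to 3 µM, without and then with constant ligand, over designs transcribed by stalled E. coli RNA polymerase on Illumina sequencing-chip clusters, in 100 mM Tris-HCl pH 7.5, 80 mM KCl, 4 mM MgCl2, BSA, DTT, yeast tRNA and Tween-20. The apparent Kd is the median of filtered per-cluster binding-curve fits.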

[1] = designed as: OFF switch for flavin mononucleotide, no ligand
[2] = ligand present: flavin mononucleotide, designed as: OFF switch for flavin mononucleotide
[3] = designed as: ON switch for flavin mononucleotide, no ligand
[4] = ligand present: flavin mononucleotide, designed as: ON switch for flavin mononucleotide

CCAGCGUAUGUGAGGAUAUGCUGGUCCUUGGAUCAGCAGAAGGCACAUGAGGAUCACCCAUGUGAUAACGUUGG
apparent Kd [1]: 59.5 nM | apparent Kd [2]: 261 nM

UGAAUAAUGUUAGGAUAUACAUGAGGAAUCCUCGUAGAAGGAACAUGACAUGAGGAUCACCCAUGUAGCGCUCAGAAGAGCGCA
apparent Kd [3]: 140 nM | apparent Kd [4]: 135 nM

GGAUUACAUGAGGAUCACCCAUGUGAGGAUAUCGAUGUCCUGUAAUUCGUGCGGGACUCGAGAAGGCACUUGGA
apparent Kd [1]: 51.3 nM | apparent Kd [2]: 168 nM

GCCAUCGCAUGAGGAUAUGCUCCGGUUUCCGGAGCAGAAGGCAUGUCAUAAGACAUGAGGAUCACCCAUGUAGCUAAGAUGGCA
apparent Kd [3]: 307 nM | apparent Kd [4]: 11.9 nM

UAUAGUGGCGUAGGAUAUCUGCGUACAUGAGGAUCACCCAUGUCUCCCAGCAGCUGAUCUGGGACAGAGAAGGGCGACCGCAUA
apparent Kd [3]: 157 nM | apparent Kd [4]: 63.6 nM

AAGGUGAGUCAAGGAUAUCCGGGCUGAAUGCCAGGAGAAGGUGACAUGAGGAUCACCCAUGUCUCUCCGAGCAUGGUAUUCUCA
apparent Kd [1]: 148 nM | apparent Kd [2]: 138 nM

AAGGAACAUGAGGAUCACCCAUGUGAGGAUAUGUGAGAAGGAUUUGAGAAGGAGAGGGACAGAAGGCACUAGGA
apparent Kd [1]: 46.9 nM | apparent Kd [2]: 41.8 nM

AAACAUGUCCGAGGAUAUCUGGAAACAUUUUCAAGAGAAGGCGGACAUGAGGAUCACCCAUGUCUCUCCUCAUCAAAUCCAAGC
apparent Kd [1]: 8.2 nM | apparent Kd [2]: 44.9 nM

GCACUCAAGUUAGGAUAUGGACCAGAAACUGGUCCAGAAGGAACAUGGGAACAUGAGGAUCACCCAUGUUCCAGAAACGAGUGC
apparent Kd [3]: 840 nM | apparent Kd [4]: 186 nM

CUUCUGUGAGGAUAUGUUAGUUCCCAGCAAAUCGCUGGGAGACAGAAGGCACAUGAGGAUCACCCAUGUGGGCG
apparent Kd [1]: 39.2 nM | apparent Kd [2]: 221 nM

AAGAAGUCAGGAUAUGCAUGGCGGGACUUGCGUCGUGGCGUGCAGAAGGGACAUGAGGAUCACCCAUGUAAAGG
apparent Kd [1]: 151 nM | apparent Kd [2]: 180 nM

CGCAACUUUUCUCAUGUAAACAUGAGGAUCACCCAUGUAAUGAGAAGGAGGAGAAAGAGAGAAUCCUAGGAUAUCAGAGUUGCG
apparent Kd [1]: 6.29 nM | apparent Kd [2]: 6.53 nM

UUACUUGUGCAGAAGGGCAUUGAUUUAGGUUUUUAGGUUGAUCAGAUAUGCAGGAUAUGCUAUACAUGAGGAUCACCCAUGUUC
apparent Kd [3]: 112 nM | apparent Kd [4]: 8.99 nM

AAGCGCGUAGGAUAUACAUGAGGAUCACCCAUGUGAGGAGGGAGUUGGAGGUGUGGAAGUAGAAGGACGGAGUG
apparent Kd [1]: 48.1 nM | apparent Kd [2]: 37.6 nM

AGCAGAACGUCAGGAUAUGUGGGUACUUUAGUCACAUGAGGAUCACCCAUGUAGGACUGCGAUCAACAGAAGGGACAAUUAGCA
apparent Kd [3]: 279 nM | apparent Kd [4]: 16.2 nM

CGGGAUAGGAAGGGCGAAAGCCCACAUGAGGAUCACCCAUGUAGAAGGCGGGCCGCAACGCGGCCCGAGGAUAUACACUAUCCA
apparent Kd [1]: 6.63 nM | apparent Kd [2]: 12.7 nM

GCCAACGCAUGAGGAUAUGCUCCCGUUUCGGGAGCAGAAGGCAUGUCAUAAGACAUGAGGAUCACCCAUGUAGUUAACAUGGCA
apparent Kd [3]: 572 nM | apparent Kd [4]: 31.2 nM

ACAUGAGGAUCACCCAUGUAGAAUGAAGAAGGUGGAUACUUGUGACUCACCCAUGUACAUAGGACUAAGGAUAUUCUAAUAAUU
apparent Kd [3]: 25.1 nM | apparent Kd [4]: 23 nM

GCCAUCGCAUGAGGAUAUGCUCCCGUUUCGGGAGCAGAAGGCAUGUCACAAGACAUGAGGAUCACCCAUGUAGUUAAGAUGGCA
apparent Kd [3]: 194 nM | apparent Kd [4]: 8.52 nM

UAAGUUUUGGUAGGAUAUACUUUAAAUUUCUCUAUCCAUACAUGAGGAUCACCCAUGUUUACAUUGUAGAAGGACCUUUAUGUU
apparent Kd [1]: 36.8 nM | apparent Kd [2]: 34 nM

GUCGAGUGAGGAUAUGGUGAGUAGUGCCUGAGCGCUGCUCACCAGAAGGCACAUGAGGAUCACCCAUGUAUAGC
apparent Kd [2]: 29 nM

AAAUAACAUGAGGAUCACCCAUGUCCGCGCCAUCAAGGAUAUGGGUGCCGGCUAGGUCAGCUAGAAGGUGGUGGUG
apparent Kd [3]: 28.8 nM | apparent Kd [4]: 34.5 nM

AAAAAACAUGAGGAUCACCCAUGUCAGGAUAUCUGGAGAAACGGAAAGAAAAAGAAACGGAGAAGGGACAUAAA
apparent Kd [1]: 41.1 nM | apparent Kd [2]: 48 nM

UAUAUAUAGUAAGGAUAUGUAAUUAUUUUACAAACAGAAGGUACUGACAUGAGGAUCACCCAUGUUUUAGUGUGGGCAUGUAGA
apparent Kd [1]: 47.3 nM | apparent Kd [2]: 54.4 nM

GGCGGCGGACAAGGAUAUAAGACGCGGACCAAAUUAGAAGGUGUCAUCUGGCAAUGCGAAAGCAGACAUGAGGAUCACCCAUGU
apparent Kd [3]: 78.9 nM | apparent Kd [4]: 72.7 nM

UAUAGACAUGAGGAUCACCCAUGUAAGGAUAUCGGUACUAAUGGUAUAAUCUACUUAGCGAGAAGGUACAAUGU
apparent Kd [1]: 31 nM | apparent Kd [2]: 30.6 nM

GUACCUUAUGAGAAGGCGAUCAUUAAACAUGAUCGAGGAUAUCAUGAAAACAUGAGGAUCACCCAUGUAUGGGUAUUAUGGUAC
apparent Kd [3]: 33.6 nM | apparent Kd [4]: 16.4 nM

UUAUUAUAUGUAGGAUAUGCAUAUAAUUAUUGUGCAGAAGGACAUGAGGAUCACCCAUGUAUAUUAUUAUUAUAUAUUAUAUAU
apparent Kd [1]: 24.9 nM | apparent Kd [2]: 14.3 nM
